The values below come from ChEMBL document CHEMBL1130193, “Synthesis, cardiotonic activity, and structure-activity relationships of 17 beta-guanylhydrazone derivatives of 5 beta-androstane-3 beta, 14 beta-diol acting on the Na+,K(+)-ATPase receptor” (J Med Chem, 1997).

Assay [1] is filed under the species Cavia porcellus. Briefly: In vitro inotropic activity was determined by the affects of contractile force on guinea pig left atrium; Maximal increase in force of contraction. It is filed as functional. The settings on record: Cardiac atrium. Put shortly: (§1)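 Isolated atrium preparations in solution bubbled with 95% O2/5% CO2, driven by platinum electrodes with square-wave pulses at 1 Hz (1 ms, twice threshold voltage). After 60 min equilibration, cumulative concentrations were added, each kept until maximal response or arrhythmias appeared.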

The species named for assay [2] is Cavia porcellus. Briefly: (§2) In vitro inotropic activity was determined by the affects of contractile force on guinea pig left atrium. Type of assay: functional, organism-based. The settings on record: Cardiac atrium. In short, it runs like this: as §1
The species entered for assay [3] is Cavia porcellus. Briefly: In vitro inotropic activity was determined by the affects of contractile force on guinea pig left atrium. Type of assay: functional, Cardiac atrium. In short, it runs like this: as §1
Assay [4] can be described thus: Arrhythmogenic activity was determined by the onset of the first series of ectopic beats. Type of assay: functional, Heart. Put shortly: as §1
Assay [5] has as its target Sodium/potassium-transporting ATPase subunit alpha-1 (Canis lupus familiaris, UniProt P50997). Briefly: Inhibition of Na+/K+ ATPase from dog kidney.
A short description of assay [6]: % of preparations of arrhythmogenic activity was determined by the onset of the first series of ectopic beats. Further details: concentration or dose not given beside the values. Type of assay: functional, Heart. Put shortly: as §1
The species named for assay [7] is Cavia porcellus. The description is as §2. It is filed as functional, Cardiac atrium. Put shortly:
as §1

SMILES strings stand for the structures.

The Emax is the size of the effect at its maximum, as opposed to the concentration needed. What is called EC50 is the midpoint of the concentration-response curve. As usually defined, the IC50 is the concentration needed to halve the response being measured. `C[C@]12CC[C@H](O)C[C@H]1CC[C@@H]1[C@@H]2CC[C@]2(C)[C@@H](/C=N/N=C(N)N)CC[C@]12O.Cl`: the Emax in the assay listed under Cavia porcellus [1] was 265%. In the assay filed under Cavia porcellus [2], a half-maximal effect (EC50) was put at 4 µM. In the assay listed under Cavia porcellus [3], the “concentration giving Emax” value came out at 30 µM. The values for the Activity in assay [4] and in assay [6] were 30 µM and 57%, respectively. This molecule showed a 50% inhibitory concentration (IC50) in assay [5] of 1.58 µM.
The molecule `C[C@]12CC[C@H](O)C[C@H]1CC[C@@H]1[C@@H]2CC[C@]2(C)[C@@H](/C=C/C=N/NC3=NCCN3)CC[C@]12O` came in with an Emax in the assay listed under Cavia porcellus [1] of 136%. Further, the EC50 in the assay filed under Cavia porcellus [2] turned out to be 9 µM. Moreover, the “concentration giving Emax” value in the assay listed under Cavia porcellus [3] was 100 µM. For the same molecule, the Activity was found to be 100 µM in assay [4] and 50% in assay [6].
For `C[C@]12CC[C@H](O)C[C@H]1CC[C@@H]1[C@@H]2CC[C@]2(C)[C@@H](/C=C/C=C/C=N/N=C(N)N)CC[C@]12O`, the Emax in the assay filed under Cavia porcellus [1] worked out at 98%. Further, it took 15 µM to reach a half-maximal effect in the assay listed under Cavia porcellus [2] (EC50). For the same molecule, the “concentration giving Emax” value in the assay filed under Cavia porcellus [3] turned out to be 100 µM. The Activity in assay [4] was determined as 300 µM; in assay [6], 100%. Further, in assay [5], the midpoint of inhibition, the IC50, lay at 7.94 µM.
`C[C@]12CC[C@H](O)C[C@H]1CC[C@@H]1[C@@H]2CC[C@]2(C)[C@@H](/C=N/NC3=NCCN3)CC[C@]12O` registered an Emax in the assay listed under Cavia porcellus [1] of 129%. Further, in the assay filed under Cavia porcellus [2], the EC50 was determined as 17 µM. The “concentration giving Emax” value in the assay filed under Cavia porcellus [3] was found to be 300 µM. Further, the Activity was determined as 300 µM in assay [4] and 0% in assay [6].
Molecule `C[C@]12CC[C@H](O)C[C@H]1CC[C@@H]1[C@@H]2CC[C@]2(C)[C@@H](/C=N/NC3=NCCCN3)CC[C@]12O` showed an Emax in the assay filed under Cavia porcellus [1] of 62%. In the assay listed under Cavia porcellus [2], the EC50 is 5 µM. The “concentration giving Emax” value in the assay filed under Cavia porcellus [3] came to 30 µM. In assay [4], the Activity was found to be 30 µM.
`C[C@]12CC[C@H](O)C[C@H]1CC[C@@H]1[C@@H]2CC[C@]2(C)[C@@H](/C=C/C=N/N=C(N)N)CC[C@]12O` returned a maximal response (Emax) in the assay filed under Cavia porcellus [1] of 140%. This molecule also registered a concentration giving a half-maximal response (EC50) in the assay listed under Cavia porcellus [2] of 0.4 µM. The “concentration giving Emax” value in the assay listed under Cavia porcellus [3] is 3 µM. Moreover, the Activity worked out at 3 µM in assay [4] and 20% in assay [6]. It took 0.16 µM to reach half-maximal inhibition in assay [5] (IC50).
`C[C@]12CC[C@H](O)C[C@H]1CC[C@@H]1[C@@H]2CC[C@]2(C)[C@@H](CNN=C(N)N)CC[C@]12O.Cl` yielded an Emax in the assay filed under Cavia porcellus [1] of 166%. Also, the EC50 in the assay filed under Cavia porcellus [2] is 8 µM. For the same molecule, the “concentration giving Emax” value in the assay listed under Cavia porcellus [3] worked out at 30 µM. Besides, the Activity in assay [4] was 100 µM; in assay [6], 0%. In assay [5], half-maximal inhibition (IC50) was put at 2 µM.
Consider `C[C@]12CC[C@H](O)C[C@H]1CC[C@@H]1[C@@H]2CC[C@]2(C)[C@@H](/C=C/C3=CC(=O)OC3)CC[C@]12O`, for which, in the assay listed under Cavia porcellus [1], the Emax came to 110%. The same molecule returned an EC50 in the assay filed under Cavia porcellus [2] of 14 µM. For the same molecule, the “concentration giving Emax” value in the assay filed under Cavia porcellus [7] turned out to be 100 µM. For the same molecule, the Activity in assay [4] worked out at 300 µM; in assay [6], 0%. Also, the IC50 in assay [5] stood at 3.98 µM.
As to `C[C@]12CC[C@H](O)C[C@H]1CC[C@@H]1[C@@H]2CC[C@]2(C)[C@@H](C3=CC(=O)OC3)CC[C@]12O` [DIGITOXIGENIN], the Emax in the assay filed under Cavia porcellus [1] is 200%. In the assay filed under Cavia porcellus [2], this molecule displayed a concentration for a half-maximal effect (EC50) of 0.6 µM. The “concentration giving Emax” value in the assay filed under Cavia porcellus [7] came out at 3 µM. In addition, the Activity stood at 10 µM in assay [4] and 60% in assay [6]. The same molecule gave an IC50 in assay [5] of 0.5 µM.
In the assay listed under Cavia porcellus [2], `C[C@H]1O[C@@H](O[C@H]2[C@@H](O)C[C@H](O[C@H]3[C@@H](O)C[C@H](O[C@H]4CC[C@@]5(C)[C@H](CC[C@@H]6[C@@H]5C[C@@H](O)[C@]5(C)[C@@H](C7=CC(=O)OC7)CC[C@]65O)C4)O[C@@H]3C)O[C@@H]2C)C[C@H](O)[C@@H]1O` [DIGOXIN] registered an EC50 of 0.4 µM. The “concentration giving Emax” value in the assay filed under Cavia porcellus [3] came out at 1 µM. Further, the Activity is 3 µM in assay [4] and 50% in assay [6].
